Published values gathered from unrelated publications.
Protocols differ between the studies behind these lines.
Target: Mitogen-activated protein kinase kinase kinase 20 (MAP3K20, Homo sapiens, UniProt Q9NYL2)

| SMILES | read-out | action | method | tested at | measurement | value |
| --- | --- | --- | --- | --- | --- | --- |
| c1ccc(CNc2nc(N3CCOc4ccccc43)nc3c2CCCC3)cc1 | target engagement in cells | inhibitor | chemoproteomics | 20 mM | inhibition | -6.3% |
| Cn1c2c(c3ccc(Cl)c(Cl)c31)C(C#N)C1(CCNCC1)NC2=O (racemic) | thermal stability | – | DSF | 10 µM | ΔTm | 0 °C |
| CCCOc1ccc([C@H]2[C@H](C(=O)O)[C@@H](c3ccc4c(c3)OCO4)CN2CC(=O)Nc2c(CC)cccc2CC)cc1 | cell-free assay | – | competition with immobilised ligand | 1 µM | remaining binding | 90% |
| N#CCCc1ccc2c(c1)-c1[nH]c3ccc([N+](=O)[O-])cc3c1CC(=O)N2 | cell-free assay | – | – | 0.5 µM | remaining signal | 88.6% |
| CC(C)(O)[C@H]1CC[C@H](Nc2ccc3ncc(-c4cccc(C(F)(F)F)c4)n3n2)CC1 | enzyme activity | inhibitor | – | 1 µM | remaining activity | 75.7% |
| Cn1c2c(c3ccc(Cl)c(Cl)c31)C(C#N)C(C)(C)NC2=O (centres unmarked) | thermal stability | – | DSF | 10 µM | ΔTm | 0.4 °C |
| CC(C)(C)c1nc2c(s1)c1nc(N)ncc1c1ccc(NS(=O)(=O)c3c(F)cccc3F)c(F)c12 | enzyme activity | inhibitor | radiometric | 1 µM | remaining activity | 103% |
| O=C(N1CCS(=O)(=O)CC1)N1C[C@H](c2ccc(OC(F)(F)F)cc2)C[C@H](c2nc(C3CC3)no2)C1 | cell-free assay | – | competition with immobilised ligand | 1 µM | remaining binding | 100% |
| Cc1ccc(NC(=O)c2ccc(CN3CCN(C)CC3)cc2)cc1Nc1nc(-c2cccnc2)cs1 | cell-free assay | – | – | 0.5 µM | remaining signal | 86.8% |
| CO[C@H]1CC[C@H](CNc2ccc(S(=O)(=O)NC(=O)c3ccc(N4CCN(CC5=C(c6ccc(Cl)cc6)CC(C)(C)CC5)CC4)cc3Oc3cnc4[nH]ccc4c3)cc2[N+](=O)[O-])CC1 | cell-free assay | – | competition with immobilised ligand | 1 µM | remaining binding | 100% |
| CCN1CCC2(CC1)NC(=O)c1c(c3ccc(Cl)c(Cl)c3n1C)C2C#N (racemic) | thermal stability | – | DSF | 10 µM | ΔTm | -0.3 °C |
| O=C1Nc2ccc(Cl)cc2C1=Cc1cc(Cl)c(O)c(Cl)c1 | cell-free assay | – | – | 0.5 µM | remaining signal | 77.4% |
| CCCCN(CCCC)C(=O)CN1C[C@H](c2cc(OC)c3c(c2)OCO3)[C@@H](C(=O)O)[C@@H]1CC(C)(C)CCC | cell-free assay | – | competition with immobilised ligand | 1 µM | remaining binding | 85.2% |
| Cc1ccc(C(=O)Nc2ccc(CN3CCN(C)CC3)c(C(F)(F)F)c2)cc1C#Cc1cnc2cccnn12 | enzyme activity | inhibitor | – | 23.5 nM | remaining activity | 2.9% |
| CCOc1cc(-c2nncn2C)ccc1Nc1ncc2cc(C)nc(NCC(C)(C)C)c2n1 | cell-free assay | – | TR-FRET | 1 µM | inhibition | ≤ 15% |
| COc1cc2c(N3CCN(C(=O)Nc4ccc(OC(C)C)cc4)CC3)ncnc2cc1OCCCN1CCCCC1 | cell-free assay | – | – | 0.5 µM | remaining signal | 99.7% |
| Cn1c2c(Cl)c(Cl)ccc2c2cn[nH]c(=O)c21 | thermal stability | – | DSF | 10 µM | ΔTm | 0.4 °C |
| COc1cc(Cl)c(C(=O)N[C@@H](CN[C@H]2CC[C@@H](N)CC2)Cc2ccc(C#N)cc2)cc1-c1ccc(CN[C@H](C)c2ccc(C)cc2)o1 | enzyme activity | inhibitor | – | 1 µM | remaining activity | 97% |
| Cc1nccc(COC(=O)N2C[C@@H]3[C@@H](CNC(=O)c4ccc5[nH]nnc5c4)[C@@H]3C2)n1 | cell-free assay | – | competition with immobilised ligand | 1 µM | remaining binding | 90% |
| Cn1c2c(c3ccc(Cl)c(Cl)c31)C(C#N)C1(CCCC1)NC2=O (centres unmarked) | thermal stability | – | DSF | 10 µM | ΔTm | -0.1 °C |
| CC(=O)N1CCC(c2ccc(C(=O)NC(=N)N)cc2C(F)(F)F)CC1 | cell-free assay | – | competition with immobilised ligand | 1 µM | remaining binding | 100% |
| Cn1c2c(Cl)c(Cl)ccc2c2cc[nH]c(=O)c21 | thermal stability | – | DSF | 10 µM | ΔTm | -0.2 °C |
| COc1ccc2c(O[C@@H]3C[C@H]4C(=O)N[C@]5(C(=O)O)CC5/C=C\CCCCC[C@H](NC(=O)OC5CCCC5)C(=O)N4C3)cc(-c3csc(NC(=O)C(C)C)n3)nc2c1C (some centres unmarked) | cell-free assay | – | competition with immobilised ligand | 1 µM | remaining binding | 83% |
| O=C(Nc1cnn(-c2csc(C(=O)NC3COC3)c2)c1)Nc1c(F)cccc1Cl | enzyme activity | inhibitor | – | 5 µM | remaining activity | 90.4% |
| CC(=O)c1c(NS(C)(=O)=O)c2cc(-c3ccc(Cl)cc3)c(-c3ccc(Cl)cc3Cl)nc2n(C)c1=O | cell-free assay | – | competition with immobilised ligand | 1 µM | remaining binding | 92% |
| CNC(=O)c1cc2c(Oc3ccc(NC(=O)C4(C(=O)Nc5ccc(F)cc5)CC4)cc3)ccnc2cc1OC | enzyme activity | inhibitor | radiometric | 1 µM | inhibition | 82% |
